# Measurements from ChEMBL document CHEMBL1156620, “Structure-activity relationship studies on a novel class of antiproliferative agents derived from Lavendustin A. Part I: Ring A modifications” (Bioorg Med Chem, 2008).
# System: HaCaT
# Assay: Antiproliferative activity against human HaCaT cells after 3 days by sulforhodamine B assay
# Type: functional, cell-based
# Details: 72 h
# How it was run: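 HaCaT keratinocytes kept in DMEM with 5% FCS, trypsinized and seeded at 4000 cells/0.2 mL/well in 96-well plates. Medium swapped after 24 h for fresh medium with graded compound concentrations. Proliferation read by sulforhodamine B colorimetry after 3 days. IC50 taken as the average of at least two independent measurements.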
row,Compound,IC50 [nM]
1,COC(=O)c1cc(CCc2c(OC)cccc2OC)ccc1O,110
2,COC(=O)c1cc(CCc2cc(OC)ccc2O)ccc1O,1100
3,COC(=O)c1cc(CCc2cc(OC)c(C(C)(C)C)cc2C(C)=O)ccc1O,8200
4,COC(=O)c1cc(CCc2cc(O)ccc2OC)ccc1O,8700
5,COC(=O)c1cc(CCc2cccc(OC)c2OC)ccc1O,33000
6,CCc1ccc(OC)c(CCc2ccc(O)c(C(=O)OC)c2)c1,430
7,COC(=O)c1cc(CCc2cc(OC)ccc2N(C)C)ccc1O,650
8,COC(=O)c1cc(CCc2cc(OC(C)=O)ccc2OC(C)=O)ccc1O,24000
9,CCOc1ccc(OC)c(CCc2ccc(O)c(C(=O)OC)c2)c1,540
10,COC(=O)c1cc(CCc2ccc3c(c2)OCO3)ccc1O,36000
11,COC(=O)c1cc(CCc2cccc(OC)c2)ccc1O,37000
12,COC(=O)c1cc(CCc2cc(OC)ccc2Br)ccc1O,210
13,COC(=O)c1cc(CCc2cc(OC)ccc2OC)ccc1O,47
14,COC(=O)c1cc(CCc2cc(Cl)ccc2OC)ccc1O,6900
15,COC(=O)c1cc(CCc2ccc(OC)cc2OC)ccc1O,19000
16,CCOc1ccc(OCC)c(CCc2ccc(O)c(C(=O)OC)c2)c1,380
17,COC(=O)c1cc(CCc2cc(O)ccc2O)ccc1O,21000
18,COC(=O)c1cc(CCc2cc(C(C)=O)ccc2OC)ccc1O,660
19,CCc1ccc(OC)cc1CCc1ccc(O)c(C(=O)OC)c1,130
20,COC(=O)c1cc(CCc2cc(N(C)C)ccc2OC)ccc1O,920
21,COC(=O)c1cc(CCc2c(OC)ccc(OC)c2OC)ccc1O,3500
22,COC(=O)c1cc(CCc2cc(OC)c(OC)c(OC)c2)ccc1O,3500
23,CCc1cccc(OC)c1CCc1ccc(O)c(C(=O)OC)c1,200
24,CCOc1ccc(OC)cc1CCc1ccc(O)c(C(=O)OC)c1,120
25,COC(=O)c1cc(CCc2cc(OC)ccc2C(C)=O)ccc1O,41
26,COC(=O)c1cc(CCc2cc(SC)ccc2OC)ccc1O,860
27,CCc1ccc(CC)c(CCc2ccc(O)c(C(=O)OC)c2)c1,650
28,COC(=O)c1cc(CCc2ccccc2OC)ccc1O,20000

# System: HaCaT
# Assay: Antimitotic activity against human HaCaT cells assessed as mitotic index at 20 uM after 20 hrs
# Type: functional
# Details: not given
# How it was run: (§1)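 HaCaT cells grown in DMEM with 5% FCS, seeded in chamber slides at 24000 cells/0.4 ml/well. After 24 h, medium replaced with fresh medium containing the stated compound concentration, then 20 h incubation. Cells fixed in 90% acetone for 5 min at room temperature. DNA stained with DAPI (0.5 μg/ml, 1 h, RT). Metaphase-arrested cells scored by fluorescence microscopy, at least 300 cells per concentration. Mitotic index = 100% × mitotic/total cells.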
row,Compound,Activity [%]
1,COC(=O)c1cc(CCc2cc(O)ccc2OC)ccc1O,57

# System: HaCaT
# Assay: Antimitotic activity against human HaCaT cells assessed as mitotic index at 0.2 uM after 20 hrs
# Type: functional
# Details: not given
# How it was run: as §1
row,Compound,Activity [%]
1,COC(=O)c1cc(CCc2cc(OC)ccc2OC)ccc1O,36
2,CCOc1ccc(OC)cc1CCc1ccc(O)c(C(=O)OC)c1,38

# System: HaCaT
# Assay: Antimitotic activity against human HaCaT cells assessed as mitotic index at 0.4 uM after 20 hrs
# Type: functional
# Details: not given
# How it was run: as §1
row,Compound,Activity [%]
1,COC(=O)c1cc(CCc2c(OC)cccc2OC)ccc1O,24
2,CCc1ccc(OC)cc1CCc1ccc(O)c(C(=O)OC)c1,47

# System: HaCaT
# Assay: Antimitotic activity against human HaCaT cells assessed as mitotic index at 0.5 uM after 20 hrs
# Type: functional
# Details: not given
# How it was run: as §1
row,Compound,Activity [%]
1,CCOc1ccc(OC)c(CCc2ccc(O)c(C(=O)OC)c2)c1,31

# System: HaCaT
# Assay: Antimitotic activity against human HaCaT cells assessed as mitotic index at 30 uM after 20 hrs
# Type: functional
# Details: not given
# How it was run: as §1
row,Compound,Activity [%]
1,COC(=O)c1cc(CCc2cc(Cl)ccc2OC)ccc1O,27
2,COC(=O)c1cc(CCc2ccccc2OC)ccc1O,16

# System: HaCaT
# Assay: Antimitotic activity against human HaCaT cells assessed as mitotic index at 10 uM after 20 hrs
# Type: functional
# Details: not given
# How it was run: as §1
row,Compound,Activity [%]
1,COC(=O)c1cc(CCc2c(OC)ccc(OC)c2OC)ccc1O,25
2,COC(=O)c1cc(CCc2cc(OC)c(OC)c(OC)c2)ccc1O,18

# System: HaCaT
# Assay: Antimitotic activity against human HaCaT cells assessed as mitotic index at 3 uM after 20 hrs
# Type: functional
# Details: not given
# How it was run: as §1
row,Compound,Activity [%]
1,COC(=O)c1cc(CCc2cc(OC)ccc2N(C)C)ccc1O,42
2,CCOc1ccc(OCC)c(CCc2ccc(O)c(C(=O)OC)c2)c1,20

# System: HaCaT
# Assay: Antimitotic activity against human HaCaT cells assessed as mitotic index at 50 uM after 20 hrs
# Type: functional
# Details: not given
# How it was run: as §1
row,Compound,Activity [%]
1,COC(=O)c1cc(CCc2cc(O)ccc2O)ccc1O,2.2

# Biological target: Tubulin (Sus scrofa, UniProt P02554+P02550)
# Assay: Inhibition of pig brain tubulin polymerization
# Details: not given
# How it was run: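 Pig brain tubulin purified by three warm/cold assembly cycles in 1 M monosodium glutamate pH 6.6 with 1 mM GTP. Compound (DMSO, 4% v/v final) preincubated with tubulin 15 min at 30 °C in 0.8 M glutamate pH 6.6 without GTP. Samples then chilled, given GTP, and shifted from 0 °C to 30 °C. Turbidity read at 350 nm. IC50 is 50% inhibition of polymerization extent at 20 min, by linear interpolation.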
row,Compound,IC50 [nM]
1,COC(=O)c1cc(CCc2cc(OC)ccc2OC)ccc1O,1000

# System: HaCaT
# Assay: Antimitotic activity against human HaCaT cells assessed as mitotic index at 2.5 uM after 20 hrs
# Type: functional
# Details: not given
# How it was run: as §1
row,Compound,Activity [%]
1,COC(=O)c1cc(CCc2cc(N(C)C)ccc2OC)ccc1O,28
2,COC(=O)c1cc(CCc2cc(SC)ccc2OC)ccc1O,37

# System: HaCaT
# Assay: Antimitotic activity against human HaCaT cells assessed as mitotic index at 1.5 uM after 20 hrs
# Type: functional
# Details: not given
# How it was run: as §1
row,Compound,Activity [%]
1,COC(=O)c1cc(CCc2cc(OC)ccc2C(C)=O)ccc1O,46

# System: HaCaT
# Assay: Antimitotic activity against human HaCaT cells assessed as mitotic index at 2 uM after 20 hrs
# Type: functional
# Details: not given
# How it was run: as §1
row,Compound,Activity [%]
1,COC(=O)c1cc(CCc2cc(OC)ccc2O)ccc1O,27
2,COC(=O)c1cc(CCc2cc(C(C)=O)ccc2OC)ccc1O,26
3,CCc1ccc(CC)c(CCc2ccc(O)c(C(=O)OC)c2)c1,30

# System: HaCaT
# Assay: Antimitotic activity against human HaCaT cells assessed as mitotic index at 1 uM after 20 hrs
# Type: functional
# Details: not given
# How it was run: as §1
row,Compound,Activity [%]
1,CCc1ccc(OC)c(CCc2ccc(O)c(C(=O)OC)c2)c1,44
2,COC(=O)c1cc(CCc2cc(OC)ccc2Br)ccc1O,20
3,CCc1cccc(OC)c1CCc1ccc(O)c(C(=O)OC)c1,50

# System: HaCaT
# Assay: Antimitotic activity against human HaCaT cells assessed as mitotic index at 100 uM after 20 hrs
# Type: functional
# Details: not given
# How it was run: as §1
row,Compound,Activity [%]
1,COC(=O)c1cc(CCc2cc(OC)c(C(C)(C)C)cc2C(C)=O)ccc1O,4.4
2,COC(=O)c1cc(CCc2cccc(OC)c2OC)ccc1O,3.7
3,COC(=O)c1cc(CCc2ccc3c(c2)OCO3)ccc1O,2.9
4,COC(=O)c1cc(CCc2cccc(OC)c2)ccc1O,36
5,COC(=O)c1cc(CCc2ccc(OC)cc2OC)ccc1O,7.2

# Biological target: Tubulin (Sus scrofa) (UniProt P02554+P02550)
# Assay: Binding affinity to pig brain tubulin at 10 uM after 15 mins relative to control
# Details: not given
# Chain of Tubulin (Sus scrofa) (P02550 whole entry, looked up): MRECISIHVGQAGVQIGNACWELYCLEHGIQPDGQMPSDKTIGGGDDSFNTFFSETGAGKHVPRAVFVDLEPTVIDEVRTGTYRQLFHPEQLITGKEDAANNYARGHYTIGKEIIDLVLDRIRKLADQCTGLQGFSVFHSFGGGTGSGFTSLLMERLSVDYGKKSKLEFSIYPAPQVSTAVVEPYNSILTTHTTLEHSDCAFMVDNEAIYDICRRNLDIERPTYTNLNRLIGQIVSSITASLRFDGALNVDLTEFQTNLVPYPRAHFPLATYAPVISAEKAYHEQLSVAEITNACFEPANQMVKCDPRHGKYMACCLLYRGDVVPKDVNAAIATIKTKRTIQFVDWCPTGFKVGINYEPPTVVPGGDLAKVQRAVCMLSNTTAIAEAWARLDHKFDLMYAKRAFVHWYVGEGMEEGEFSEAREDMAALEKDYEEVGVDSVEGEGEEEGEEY
# Chain of Tubulin (Sus scrofa) (P02554 whole entry, looked up): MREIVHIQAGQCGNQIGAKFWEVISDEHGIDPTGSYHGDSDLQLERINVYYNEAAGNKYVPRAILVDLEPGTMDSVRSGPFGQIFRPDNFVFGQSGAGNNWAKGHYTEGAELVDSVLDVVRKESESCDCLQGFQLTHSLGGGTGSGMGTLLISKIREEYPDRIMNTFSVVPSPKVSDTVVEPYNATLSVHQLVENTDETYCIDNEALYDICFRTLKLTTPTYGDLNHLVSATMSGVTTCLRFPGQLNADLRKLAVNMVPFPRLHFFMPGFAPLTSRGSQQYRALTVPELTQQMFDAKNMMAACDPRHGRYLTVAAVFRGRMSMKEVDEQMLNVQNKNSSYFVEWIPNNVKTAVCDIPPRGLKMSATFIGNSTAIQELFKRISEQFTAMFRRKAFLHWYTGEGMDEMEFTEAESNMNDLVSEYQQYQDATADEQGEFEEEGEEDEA
row,Compound,Activity [%]
1,COC(=O)c1cc(CCc2cc(OC)ccc2OC)ccc1O,43
